Drawing on ChEMBL document CHEMBL1148351, “Probing the pharmacophore for allosteric ligands of muscarinic M2 receptors: SAR and QSAR studies in a series of bisquaternary salts of caracurine V and related ring systems” (J Med Chem, 2004), this text covers pEC0.5 for 1 molecule.

Molecules are shown by their SMILES. Active and inactive are the calls of the source. The rule behind the calls is not given here.

For this experiment, the target named is T1, Muscarinic acetylcholine receptor M2 (Sus scrofa) (UniProt P06199).
T1 sequence (whole entry): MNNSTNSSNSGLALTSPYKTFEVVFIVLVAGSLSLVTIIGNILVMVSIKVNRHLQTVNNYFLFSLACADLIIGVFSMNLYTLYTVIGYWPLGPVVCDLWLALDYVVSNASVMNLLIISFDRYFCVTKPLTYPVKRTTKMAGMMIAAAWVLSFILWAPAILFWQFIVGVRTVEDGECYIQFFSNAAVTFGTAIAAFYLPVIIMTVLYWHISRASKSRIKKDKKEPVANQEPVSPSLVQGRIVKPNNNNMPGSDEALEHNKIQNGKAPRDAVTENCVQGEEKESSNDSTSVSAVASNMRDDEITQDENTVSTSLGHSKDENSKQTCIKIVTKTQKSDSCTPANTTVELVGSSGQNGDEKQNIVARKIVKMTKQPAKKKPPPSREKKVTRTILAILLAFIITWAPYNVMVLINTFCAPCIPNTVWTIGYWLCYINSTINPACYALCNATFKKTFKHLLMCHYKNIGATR
Nature of the experiment: Effective concentration for half maximal inhibition of [3H]NMS dissociation from Muscarinic acetylcholine receptor M2 in porcine heart ventricles; Non-active. The gist of the method: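 Porcine cardiac homogenates, 0.2 nM [3H]NMS in 4 mM Na2HPO4/1 mM KH2PO4 pH 7.4, 23 °C; preincubated 30 min, then dissociation started with 1 μM atropine with or without modulator. Specific binding sampled over 120 min (complete) or at t=0 and 10 min (two-point). Apparent k-1 expressed as % control; four-parameter logistic fit gives EC0.5,diss. Two to four experiments; nonspecific defined by 10^-6 M atropine; filtration, scintillation counting.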

Consider `[O-][N+]12CC[C@@]34c5ccccc5N5[C@@H]6OCC=C7C[N+]8([O-])CC[C@]9%10c%11ccccc%11N([C@@H]%11OCC=C(C1)[C@H](C[C@@H]32)C%11[C@H]54)[C@H]9[C@H]6[C@H]7C[C@@H]%108` (stereo partly specified), for which the pEC0.5 entry was “inactive”.
